{
  "source": "ChEMBL document CHEMBL2176995",
  "about": "“An oral sphingosine 1-phosphate receptor 1 (S1P(1)) antagonist prodrug with efficacy in vivo: discovery, synthesis, and evaluation” (J Med Chem, 2012)",
  "key": {"[1]": {"test_system": "Rattus norvegicus", "test": "Reduction in peripheral blood lymphocytes in Lewis rat assessed as remaining circulating lymphocytes level at 30 mg/kg, po, qd for 5 days by automated hematology analyzer", "format": "functional", "procedure,_shortened": "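Male Lewis rats were dosed daily at 30 mg/kg po for 5 days. Blood lymphocytes were counted on an automated hematology analyzer once a day, before the next dose, and expressed relative to the pretreatment baseline.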"}, "[2]": {"test_system": "Rattus norvegicus", "test": "Reduction in peripheral blood lymphocytes in stringent Dark Agouti to Lewis rat heterotopic vascular heart allotransplantation model at 30 mg/kg, po bid coadministered with 0.3 mg/kg, qd everolimus measured post 50 days post transplant relative to untreated control", "format": "functional", "design": "scale not given: the % may be the effect or the level left", "procedure,_shortened": "(§1)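 DA donor hearts were grafted into Lewis recipients. Treatment started 3 days before transplantation: prodrug 30 mg/kg po b.i.d. (PEG200/water, pH 5) alone or with sotrastaurin 10 mg/kg po b.i.d. or everolimus 0.3 mg/kg po q.d. Grafts were followed to rejection or up to 50 days. Allografts were formalin-fixed, cut at 3 μm, stained with H&E and trichrome, and scored for rejection. Lymphocytes were counted weekly before dosing, and body weight was monitored.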"}, "[3]": {"test_system": "Rattus norvegicus", "test": "Reduction in peripheral blood lymphocytes in stringent Dark Agouti to Lewis rat heterotopic vascular heart allotransplantation model at 30 mg/kg, po bid coadministered with 10 mg/kg, bid sotrastaurin measured post 50 days post transplant relative to untreated control", "format": "functional", "design": "scale not given: the % may be the effect or the level left", "procedure,_shortened": "as §1"}, "[4]": {"test_system": "Rattus norvegicus", "test": "Toxicity in stringent Dark Agouti to Lewis rat heterotopic vascular heart allotransplantation model assessed as change in body weight at 30 mg/kg, po bid coadministered with 0.3 mg/kg, qd everolimus", "format": "organism-based", "conditions": "in vivo", "procedure,_shortened": "as §1"}, "[5]": {"test_system": "Rattus norvegicus", "test": "Toxicity in stringent Dark Agouti to Lewis rat heterotopic vascular heart allotransplantation model assessed as change in body weight at 30 mg/kg, po bid coadministered with 10 mg/kg, bid sotrastaurin", "format": "organism-based", "conditions": "in vivo", "procedure,_shortened": "as §1"}, "[6]": {"test_system": "Rattus norvegicus", "test": "Toxicity in stringent Dark Agouti to Lewis rat heterotopic vascular heart allotransplantation model assessed as compound tolerance at 30 mg/kg, po bid coadministered with 10 mg/kg, bid sotrastaurin", "format": "organism-based", "conditions": "in vivo", "procedure,_shortened": "as §1"}, "[7]": {"test_system": "Rattus norvegicus", "test": "Toxicity in stringent Dark Agouti to Lewis rat heterotopic vascular heart allotransplantation model assessed as change in body weight at 30 mg/kg, po bid", "format": "organism-based", "design": "dose 30 mg/kg, route oral", "conditions": "in vivo", "procedure,_shortened": "as §1"}, "[8]": {"test_system": "Rattus norvegicus", "test": "Toxicity in stringent Dark Agouti to Lewis rat heterotopic vascular heart allotransplantation model assessed as compound tolerance at 30 mg/kg, po bid", "format": "organism-based", "design": "dose 30 mg/kg, route oral", "conditions": "in vivo", "procedure,_shortened": "as §1"}, "[9]": {"test_system": "Rattus norvegicus", "test": "Increase in allograft survival in stringent Dark Agouti to Lewis rat heterotopic vascular heart allotransplantation model assessed as improvement in histological changes at 30 mg/kg, po bid coadministered with 0.3 mg/kg, qd everolimus by hematoxylin and eosin staining", "format": "functional, organism-based", "procedure,_shortened": "as §1"}, "[10]": {"test_system": "Rattus norvegicus", "test": "Increase in allograft survival in stringent Dark Agouti to Lewis rat heterotopic vascular heart allotransplantation model assessed as allograft mean survival time at 30 mg/kg, po bid coadministered with 0.3 mg/kg, qd everolimus (reference value: 6 days)", "format": "functional"}, "[11]": {"test_system": "Rattus norvegicus", "test": "Increase in allograft survival in stringent Dark Agouti to Lewis rat heterotopic vascular heart allotransplantation model assessed as allograft mean survival time at 30 mg/kg, po bid coadministered with 10 mg/kg, bid sotrastaurin (reference value: 6 days)", "format": "functional", "procedure,_shortened": "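This was a DA-to-Lewis heart allograft model with co-treatment from 3 days before transplantation. The prodrug was given po b.i.d. in PEG200/water at pH 5, plus the PKC inhibitor po b.i.d. in D-glucose/PEG400/water/HCl. Lymphocytes were counted weekly before dosing, and blood levels of both drugs were determined. Survival was followed up to 50 days, as median days, with H&E and trichrome histology.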"}, "[12]": {"test_system": "Rattus norvegicus", "test": "Induction of capillary leakage in Lewis rat Evans blue dye lung leakage model assessed as thorax fluid level at 30 mg/kg, po bid measured after 96 hrs relative to untreated control", "format": "organism-based", "design": "dose 30 mg/kg, route oral", "conditions": "in vivo", "procedure,_shortened": "(§2)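 Male Lewis rats were gavaged twice daily with vehicle or 30 mg/kg in 30% PEG200/buffer. Evans blue dye (20 mg/2 mL NaCl/kg iv) was given under anesthesia at 5, 23 or 95 h. One hour later the rats were bled, lungs were perfused with saline, dried at 60 °C for 24 h, weighed, and dye was extracted in formamide (24 h, 37 °C). Thoracic fluid volume was also recorded.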"}, "[13]": {"test_system": "Rattus norvegicus", "test": "Induction of capillary leakage in Lewis rat Evans blue dye lung leakage model assessed as thorax fluid level at 30 mg/kg, po bid measured after 24 hrs relative to untreated control", "format": "organism-based", "design": "dose 30 mg/kg, route oral", "conditions": "in vivo", "procedure,_shortened": "as §2"}, "[14]": {"test_system": "Rattus norvegicus", "test": "Induction of capillary leakage in Lewis rat Evans blue dye lung leakage model assessed as thorax fluid level at 30 mg/kg, po bid measured after 6 hrs relative to untreated control", "format": "organism-based", "design": "dose 30 mg/kg, route oral", "conditions": "in vivo", "procedure,_shortened": "as §2"}, "[15]": {"test_system": "Rattus norvegicus", "test": "Induction of capillary leakage in Lewis rat Evans blue dye lung leakage model at 30 mg/kg, po bid measured 24 hrs after 6 hrs relative to untreated control", "format": "organism-based", "design": "dose 30 mg/kg, route oral", "conditions": "in vivo", "procedure,_shortened": "as §2"}, "[16]": {"test_system": "Rattus norvegicus", "test": "Induction of capillary leakage in Lewis rat Evans blue dye lung leakage model at 30 mg/kg, po bid measured 6 hrs after 6 hrs relative to untreated control", "format": "organism-based", "design": "dose 30 mg/kg, route oral", "conditions": "in vivo", "procedure,_shortened": "as §2"}, "[17]": {"test": "Stability in pH 10 buffer assessed as compound remaining measured after 17 hrs by UPLC", "format": "physicochemical", "conditions": "pH 10, 17 h", "procedure,_shortened": "(§3)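 The ester was incubated in buffer at pH 7.4 or pH 10. Remaining ester and the hydrolysed carboxylic acid were followed over time by UPLC, at time points out to 82 h.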"}, "[18]": {"test": "Stability in pH 10 buffer assessed as compound remaining measured after 2 hrs by UPLC", "format": "physicochemical", "conditions": "read-out: Stability", "procedure,_shortened": "as §3"}, "[19]": {"test": "Stability in pH 7.4 buffer assessed as compound hydrolysis measured after 49 hrs by UPLC", "format": "physicochemical", "conditions": "read-out: Drug degradation", "procedure,_shortened": "as §3"}, "[20]": {"test": "Stability in pH 7.4 buffer assessed as compound hydrolysis measured after 82 hrs by UPLC", "format": "physicochemical", "conditions": "pH 7.4, 82 h", "procedure,_shortened": "as §3"}, "[21]": {"test": "Stability in pH 7.4 buffer assessed as compound hydrolysis measured after 2 hrs by UPLC", "format": "physicochemical", "conditions": "read-out: Drug degradation", "procedure,_shortened": "as §3"}, "[22]": {"test": "Stability in pH 1 buffer by UPLC", "format": "physicochemical", "conditions": "read-out: Stability"}, "[23]": {"test": "Stability in pH 5 buffer by UPLC", "format": "physicochemical"}, "[24]": {"test_system": "Rattus norvegicus", "test": "Reduction in peripheral blood lymphocytes in Lewis rat assessed as remaining circulating lymphocytes level at 30 mg/kg, po administered as single dose measured 24 hrs post dose by automated hematology analyzer", "format": "functional", "procedure,_shortened": "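Male Lewis rats receive a single oral dose of compound or vehicle, freshly made in 30% PEG200/buffer. Blood (<200 μL) is drawn by sublingual puncture under isoflurane 5% v/v at baseline and later time points. Lymphocytes are counted on an automated hematology analyzer, and each animal's change is expressed as percent of its own pre-treatment baseline.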"}, "[25]": {"test": "Drug level in Lewis rat blood at 30 mg/kg, po administered as single dose measured 24 hrs post dose", "conditions": "read-out: Drug uptake"}, "[26]": {"test": "Drug level in Lewis rat blood at 30 mg/kg, po administered as single dose measured 0.25 hrs post dose", "conditions": "read-out: Drug uptake"}, "[27]": {"test_system": "Blood", "test": "Cmax in Lewis rat blood assessed as level of (S)-2-{[3'-(4-Chloro-2,5-dimethylphenylsulfonylamino)-3,5-dimethylbiphenyl-4-carbonyl]methylamino}-4-dimethylaminobutyric Acid Hydrochloride at 30 mg/kg, po administered as single dose measured 8 hrs post dose", "conditions": "in vivo"}},
  "note": "The source made the active and inactive calls. No cut-off for these calls is given here.",
  "data": [
    {"compound": "COC(=O)[C@H](CCN(C)C)N(C)C(=O)c1c(C)cc(-c2cccc(NS(=O)(=O)c3cc(C)c(Cl)cc3C)c2)cc1C", "values": [
      {"measurement": "Activity", "setting": "[1]", "value": 20, "unit": "%"},
      {"measurement": "Activity", "setting": "[2]", "value": 9, "unit": "%"},
      {"measurement": "Activity", "setting": "[3]", "value": 12, "unit": "%"},
      {"measurement": "Activity", "setting": "[4]", "value": "Non-toxic"},
      {"measurement": "Activity", "setting": "[5]", "value": "Non-toxic"},
      {"measurement": "Activity", "setting": "[6]", "value": "Non-toxic"},
      {"measurement": "Activity", "setting": "[7]", "value": "Non-toxic"},
      {"measurement": "Activity", "setting": "[8]", "value": "Non-toxic"},
      {"measurement": "Activity", "setting": "[9]", "value": "Active"},
      {"measurement": "MST", "setting": "[10]", "value": ">50", "unit": "days"},
      {"measurement": "MST", "setting": "[11]", "value": ">50", "unit": "days"},
      {"measurement": "Activity", "setting": "[12]", "value": "Non-toxic"},
      {"measurement": "Activity", "setting": "[13]", "value": 2, "unit": "mL"},
      {"measurement": "Activity", "setting": "[14]", "value": 1, "unit": "mL"},
      {"measurement": "fold change (FC)", "setting": "[15]", "value": 2.4},
      {"measurement": "fold change (FC)", "setting": "[16]", "value": 3},
      {"measurement": "Stability", "setting": "[17]", "value": "Unstable"},
      {"measurement": "remaining at 2 h", "setting": "[18]", "value": 52, "unit": "%"},
      {"measurement": "degraded at 49 h", "setting": "[19]", "value": 85, "unit": "%"},
      {"measurement": "Stability", "setting": "[20]", "value": "Unstable"},
      {"measurement": "degraded at 2 h", "setting": "[21]", "value": 9, "unit": "%"},
      {"measurement": "half-life", "setting": "[22]", "value": "> 53", "unit": "h"},
      {"measurement": "Stability", "setting": "[23]", "value": "> 53", "unit": "h"},
      {"measurement": "Activity", "setting": "[24]", "value": 22, "unit": "%"},
      {"measurement": "concentration at 24 h", "setting": "[25]", "value": 50, "unit": "ng/mL"},
      {"measurement": "concentration at 0.25 h", "setting": "[26]", "value": 146, "unit": "ng/mL"},
      {"measurement": "Cmax", "setting": "[27]", "value": 29, "unit": "ng/mL"}
    ]}
  ]
}
